From ChEMBL document CHEMBL1153851, “(+/-)-3,4-Dihydroxy-8,9-methylenedioxypterocarpan and derivatives: cytotoxic effect on human leukemia cell lines” (Eur J Med Chem, 2009)

What was measured:
Daudi = assay: Cytotoxicity against human Daudi cells assessed as cell viability after 72 hrs by MTT assay; format: functional, cell-based
Outline: (§1)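 Cells were kept in RPMI 1640 with 5 × 10^-5 M β-mercaptoethanol, 25 mM Hepes (pH 7.4) and 10% heat-inactivated FCS. Daudi received 20% FCS, and Lucena I received 60 nM vincristine to maintain resistance. Cells were seeded at 2 × 10⁴ cells/mL with compound (0.1–50) for 72 h at 37 °C, 5% CO₂. MTT (5 mg/mL stock) was added for 3 h, formazan was dissolved in DMSO, and A490 was read. Triplicate points; mean of ≥3 experiments.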

[1] = Toxicity against PHA-activated human peripheral lymphocytes assessed as cell viability after 72 hrs by MTT assay; format: cell-based, Lymphocyte
Outline: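 PBMC from healthy-volunteer heparinized blood were isolated by Ficoll-Hypaque gradient and resuspended at 10⁶ cells/mL in supplemented RPMI 1640. They were stimulated with PHA and exposed to compound at 2.5–10 µM for 72 h. Controls received diluent without PHA. Viability was read by MTT. Triplicate points; mean ± SD of ≥3 experiments.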

K562 = assay: Cytotoxicity against human K562 cells assessed as cell viability after 72 hrs by MTT assay; format: functional, cell-based; settings: K562, 72 h; outline: as §1
[2] = Cytotoxicity against human K562-Lucena 1 cells assessed as cell viability after 72 hrs by MTT assay; format: functional, cell-based; settings: K562-Lucena 1, 72 h; outline: as §1
HL-60 = assay: Cytotoxicity against human HL60 cells assessed as cell viability after 72 hrs by MTT assay; format: functional, cell-based; settings: HL-60, 72 h; outline: as §1
Jurkat = assay: Cytotoxicity against human Jurkat cells assessed as cell viability after 72 hrs by MTT assay; format: functional, cell-based; outline: as §1

`O=C1C=CC2=C(OC[C@@H]3c4cc5c(cc4O[C@H]23)OCO5)C1=O` (racemic) showed an IC50 (Daudi) of 0.9 µM and an IC50 at 72 h [1] of 2.4 µM.

For `Oc1ccc2c(c1)OC[C@@H]1c3cc4c(cc3O[C@H]21)OCO4` [(+)-MAACKIAIN], the IC50 (K562) was > 50 µM, the IC50 [2] was > 50 µM and the IC50 (HL-60) was > 50 µM.

With `Oc1ccc2c(c1O)OC[C@@H]1c3cc4c(cc3O[C@H]21)OCO4` the IC50 (K562) was 3 µM, the IC50 [2] was 3.7 µM and the IC50 (HL-60) was 2.1 µM. It also gave an IC50 (Daudi) of 2.8 µM and an IC50 (Jurkat) of 7.6 µM.

In the case of `Oc1cc2c(cc1O)[C@@H]1Oc3cc4c(cc3[C@@H]1CO2)OCO4`, the IC50 (K562) is reported as > 20 µM, the IC50 [2] is reported as > 50 µM and the IC50 (HL-60) is reported as > 20 µM.

For `COc1cc2c(cc1O)[C@H]1COc3c(ccc(O)c3O)[C@H]1O2` (racemic), the IC50 (K562) was > 10 µM, the IC50 [2] was > 20 µM and the IC50 (HL-60) was 6.4 µM.
